# According to the RNAGym collection of RNA variant scans (doi:10.1126/science.aae0568):
# This sample holds only a part of the variants without activity.
# B1: tRNA (parent)
# chain: GUUCCGUUGGCGUAAUGGUAACGCGUCUCCCUCCUAAGGAGAAGACUGCGGGUUCGAGUCCCGUACGGAACG
# Variants of: B1
# Test: yeast fitness relative to wild type (ratio to wild type); higher = fitter; tRNA-Arg(CCU), competitive growth, 37 C, YPD
# Procedure, shortened: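 Variants of the tRNA-Arg(CCU) gene were chemically synthesised with a 3% per-site mutation rate across 69 sites and placed at the native genomic locus in Saccharomyces cerevisiae. Six parallel replicates of the pooled strains were competed in YPD at 37°C for 24 hours, and gene amplicons from the start and end populations were read by 100-nucleotide paired-end sequencing. Darwinian fitness relative to wild type was derived from changes in genotype frequencies. Genotypes required ≥ 100 starting reads, and estimates < 0.5 were set to 0.5.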
row,Variant,yeast fitness
1,GUUCCGUUGGCGUGAUGGCAACGCGUCUCCCUCCUAACGAGAACAAUGCGGGUUCGAGUCCCGUACGGAACG [A14G U19C G38C G44C C46A],0.704
2,GUUCCGUUGGCGUGAUGGCAACGCGUCUCCCUCCUAAGGAGAAGACUGCGGGUUCGAGUCCCGUACAGAACG [A14G U19C G67A],0.76
3,GUUCCGUUGGCGUGAUGGUAACGCGUCUCCCUCCUAAGGAGAAGACAGCGGGUUCAAGUCCCGUACGGAACG [A14G U47A G56A],0.724
4,GUUCCGUUGGCGUGAAGGUAACGCGUCUCCCUCCUAAGGAGAAGACCGCGGGUUCGAGUCCCGUACGGAACG [A14G U16A U47C],0.812
5,GUUCCGUUGGCGUGAUGGCAUCGCGUCUCCCUCCUAAGGAGAAGACUGCGGGUUCGAGUCCCGUACGGAACG [A14G U19C A21U],0.503
6,GUUCCGUUGGCGUGAUGGUAACGCGUCCCCCUCCUAAGGAGAAGACUGCGGGUUCGAGUCCCGUACUGCACG [A14G U28C G67U A69C],≤ 0.5
7,GUUCCGUUGGCGUGAAGGUAACGCGUCUCCCUCCUAAGGAGAAGACUGCGGGUUCGAGUCCCGUACGGAACG [A14G U16A],0.886
8,GUUCCGUUGGCGUGAUGGUAACGCGUCUCCCUCCUAAGGAGAAGACUGCGGGUUCGACUCCCGUACGGAUCG [A14G G58C A70U],0.892
9,GUUCCGUUGGCGUGAUGGUAACGCGUCUCCCUCCAAAGGAGUAGAGUGCGGGUUCAAGUCCCGUACGGACCG [A14G U35A A42U C46G G56A A70C],0.569
10,GUUCCGUUGGCGUGAUGGUAACGCGUCUCCCUCCUAAGGAGAAGACUGCGGGUUCGAGUCCCGUACUGAACG [A14G G67U],0.776
11,GUUCCGUUGGCGUGAUGGUAACGCGCCUCCCUCCUAAGGAGAAGACUACGGGUUCGAGUCCCGUACGGAACG [A14G U26C G48A],0.661
12,GUUCCGUUGGCGUGAUGGUAACGCGUCGCCCUCCUAAGGACAAGACUACGGGUUCGAGUCCCGCACGGAACG [A14G U28G G41C G48A U64C],≤ 0.5
13,GUUCCGUUGGCGUGAGGGUAACGGGCCUCCCUCCUAAGGAGAAGACGGCCGGUUCGAGUCCCGUAAGGAACG [A14G U16G C24G U26C U47G G50C C66A],≤ 0.5
14,GUUCCGUUGGCGUGAUGGGAACGCGUCUCCCUCCUAAGGAGAAGACUCCGGGUUCGAGUCCCGUACGGAACG [A14G U19G G48C],0.736
15,GUUCCGUUGGCGUGAUGGUAACGCGACUCCCUCCUAAGGAGAAGACUGCGGGUUCGAGUCCCGUACGGAACG [A14G U26A],0.989
16,GUUCCGUUGGCGUGAUGGCAACGCGUCUCCCUCCUAAGGAGAAGACUGCGGGUUCGAGUCCCGUACGGAACG [A14G U19C],0.919
17,GUUCCGUUGGCGUGAUGGUAACGCGUCCCCCCUCUAAGGAGAAGACUGCGGGUUCAAGUCCCGUACGGAACG [A14G U28C U32C C33U G56A],≤ 0.5
18,GUUCCGUUGGCGUGAUGGUAACGCGUCUCCCGCCGCAGGAGAAGACUGCGGGUUCGAGUCGCGUACGGAGCG [A14G U32G U35G A36C C61G A70G],≤ 0.5
19,GUUCCGUUGGCGUGAUGGUAACGCGGCUCCCUCCUAAGAAGAAGACUGCGGGUUCGAGUCCCGUACGGAACG [A14G U26G G39A],≤ 0.5

row,Variant,yeast fitness
1,GUUCCGUUGGCGUGAGGGUAACGGGCCUCCCUCCUAAGGAGAAGACUGCCGGUUCGAGUCCCGUUCGGAACG [A14G U16G C24G U26C G50C A65U],≤ 0.5
2,GUUCCGUUGGCGUGAUGGUAACGCGUCUCCCGCCUAAGGAGAAGACUGCGGGUUCGAGUCCCGUACGGAACG [A14G U32G],0.597
3,GUUCCGUUGGCGUGAUGGAGACGCGUCUCCCUCCUAAGGUGAAGACUGCGGGUUCGAGUCGCGUACGGAACG [A14G U19A A20G A40U C61G],0.515
4,GUUCCGUUGGCGUGAUGGAAACGCGUGUCCCUCCUAAGGAGAAAAGUGCGGGUUGGAGUCCCGUAAGGAACG [A14G U19A C27G G44A C46G C55G C66A],≤ 0.5
5,GUUCCGUUGGCGUGAUGGUAACGCGUCUCCCUCCCAAGGAGAAGACUGCGGGUUCGGGUCCCGUACGGAACG [A14G U35C A57G],≤ 0.5
6,GUUCCGUUGGCGUGAUGGAAACGCGUCUCCCUCCUAAGGAGAAGACUGCGGGUUUGAGUCCCGUACGGAACG [A14G U19A C55U],≤ 0.5
7,GUUCCGUUGGCGUGAAGGUAACGCGUCUCCCUACUAAGGAGAAGACUGCGGGUUCGAGCCCCGUACGGAACG [A14G U16A C33A U59C],≤ 0.5
8,GUUCCGUUGGCGUGAUGGUAACGCGUCUCCCGCCUAAGGAGAAGACUGCGGGUUCGAGUUCUGUACGGAACG [A14G U32G C60U C62U],0.539
9,GUUCCGUUGGCGUGAUGGUAACGCGUCUCCCUCCGAUGGAGAAGACUGCGGGUUCGAGUCCCGUACGGAACG [A14G U35G A37U],≤ 0.5
10,GUUCCGUUGGCGUGAUGGGAACGCGUGUCCCUCAUAAGGAGUAGACUGCGGGUUCGAGUCCCGUACGGAACG [A14G U19G C27G C34A A42U],≤ 0.5
11,GUUCCGUUGGCGUGAUGGUAACGCGUCUCCCUCCUAAGGAGAAGACUGCGGGUUCGAGUCCCAUACGGAACG [A14G G63A],0.756
12,GUUCCGUUGGCGUGAUGGUAACGCGUCACCCUCCUAAGGAGAAGCCUGCGGGAUCGAGUCCCGUACGGAACG [A14G U28A A45C U53A],≤ 0.5
13,GUUCCGUUGGCGUGAUGGUAACGCGUCACCCUCCUAAGGAGAAGACUGCGGGUUCGAGUCCCGUACGGAACG [A14G U28A],0.705
14,GUUCCGUUGGCGUGAUGGUAACGCGUCUCCCUCCUAAGGAGAAGACUGCGGGUUCGAGUCCCGUACGAAACG [A14G G68A],0.653
15,GUUCCGUUGGCGUGAUGGUAACGCGUCUCCCUCCUAAGGAGAAGACUGCGGGUUCCAGUCCCGUACGGAACG [A14G G56C],0.611
16,GUUCCGUUGGCGUGAAGGUAACGCGUCUCCCUACUAAGGAGAAGACUGUGGGUUUGAGUCCCGUACGGAACG [A14G U16A C33A C49U C55U],≤ 0.5
17,GUUCCGUUGGCGUGAUGGUAACGCGAGUCCCUCCUAAGGAGAAGACUGCGGGUUCGAGUCCAGUACGGAACG [A14G U26A C27G C62A],0.571
18,GUUCCGUUGGCGUGAAGGUAACGGGUCUCCCUCCUAAGGAGAAGACUGCGAGUUCGAGUCCCGUACGGAACG [A14G U16A C24G G51A],0.511
19,GUUCCGUUGGCGUGAUGGAAACGCGUCUCCCUCUUAAGGAGAAGACUGCGGGUUCGAGUCCCGUAUGGAACG [A14G U19A C34U C66U],0.538
